A short description of data set [1]: Cytotoxicity against HEK293A cells assessed as reduction in cell viability after 24 hrs by MTT assay. Particulars: human, hek293-a. The class given is cell-based. The essentials:
(§1)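 Log-phase cells seeded at 1 × 10⁴ per well. Lung cancer lines (A549, NCI-H23, NCI-H460) and normal lines (IMR-90, QSG-7701, HEK-293A) each exposed to 1, 3, 10, 30 and 100 μM for 24 h. MTT (5 mg/mL stock) added for 2 h at 37°C, formazan dissolved in DMSO, absorbance read at 490 nm. Three independent experiments, mean ± SD.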
For orientation: Tetrazolium dyes change colour on reduction, which living cells bring about.

The subject of data set [2] is A549. Kind of data set: Induction of apoptosis in human A549 cells assessed as late apoptotic cells at 3 uM after 12 hrs by Annexin V-FITC/propidium iodide staining-based flow cytometric analysis (reference value: 4.52%). The class given is functional. For orientation: Flow cytometry measures light scatter and fluorescence of single cells or particles in a stream.
In a further data set the test system is IMR-90. Kind of data set: Cytotoxicity against human IMR90 cells assessed as reduction in cell viability after 24 hrs by MTT assay. The class given is cell-based. Particulars: imr-90, 24 h. The essentials: as §1
Data set [3] deals with A549. As to the kind of experiment: Induction of apoptosis in human A549 cells assessed as late apoptotic cells at 3 uM after 6 hrs by Annexin V-FITC/propidium iodide staining-based flow cytometric analysis (reference value: 4.52%). The class given is functional.
Data set [4] concerns A549. Kind of data set: Induction of apoptosis in human A549 cells assessed as early apoptotic cells at 3 uM after 6 hrs by Annexin V-FITC/propidium iodide staining-based flow cytometric analysis (reference value: 2.73%). The class given is functional.
The subject of another data set is NCI-H460. As to the kind of experiment: Cytotoxicity against human NCI-H460 cells assessed as reduction in cell viability after 24 hrs by MTT assay. The class given is functional, cell-based. The essentials: as §1
Data set [5] has as its system A549. Kind of data set: Induction of apoptosis in human A549 cells assessed as late apoptotic cells at 3 uM after 3 hrs by Annexin V-FITC/propidium iodide staining-based flow cytometric analysis (reference value: 4.52%). The class given is functional.
Data set [6] has as its system A549. As to the kind of experiment: Induction of apoptosis in human A549 cells assessed as early apoptotic cells at 3 uM after 12 hrs by Annexin V-FITC/propidium iodide staining-based flow cytometric analysis (reference value: 2.73%). The class given is functional.
Data set [7] deals with A549. As to the kind of experiment: Induction of apoptosis in human A549 cells assessed as late apoptotic cells at 3 uM after 24 hrs by Annexin V-FITC/propidium iodide staining-based flow cytometric analysis (reference value: 4.52%). The class given is functional.
In another data set the test system is NCI-H23. Kind of data set: Cytotoxicity against human NCI-H23 cells assessed as reduction in cell viability after 24 hrs by MTT assay. The class given is functional, cell-based. A digest of the protocol: as §1
Data set [8] deals with A549. Kind of data set: Induction of apoptosis in human A549 cells assessed as early apoptotic cells at 3 uM after 3 hrs by Annexin V-FITC/propidium iodide staining-based flow cytometric analysis (reference value: 2.73%). The class given is functional.
A short description of data set [9]: Cytotoxicity against human QSG7701 cells assessed as reduction in cell viability after 24 hrs by MTT assay. The class given is cell-based. The essentials:
as §1

For data set [10], the system named is A549. Kind of data set: Induction of apoptosis in human A549 cells assessed as early apoptotic cells at 3 uM after 24 hrs by Annexin V-FITC/propidium iodide staining-based flow cytometric analysis (reference value: 2.73%). The class given is functional.

Active and inactive are the calls of the source. The rule behind the calls is not given here.

As to `O=c1[nH]cc(F)c(=O)[nH]1` [FLUOROURACIL], the Activity entry in [1] is listed as “Toxic”; in the data set on A549 [2] it was 5.83%; with IMR-90, “Toxic”; with A549 [3], 4.6%; with A549 [4], 10.68%; in the data set with A549 [5], 4.75%. For the same molecule, the Activity is 13.87% in the data set on A549 [6]; 4.22% with A549 [7]; 7.91% in the data set on A549 [8]; “Toxic” in [9]; 23.86% with A549 [10]. For the same molecule, the outcome with NCI-H460 and in the data set on NCI-H23 was Active.

Source of the values: ChEMBL document CHEMBL4400568, “The design of 1,4-naphthoquinone derivatives and mechanisms underlying apoptosis induction through ROS-dependent MAPK/Akt/STAT3 pathways in human lung cancer cells” (Bioorg Med Chem, 2019).
